Active and inactive are the calls of the source. The calls are words filed in the database; no cut-off is given here. Bounds are passed on as bounds.

Data set [1] concerns T67. Briefly: Pro-oxidant activity in human T67 cells assessed as induction of mitochondrial ROS generation after 4 hrs by MitoSOX Red probe based fluorescence assay. The format is functional, cell-based. The essentials: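 T67 cells treated 4 h with compound at 1–10 μM; mitochondrial superoxide read by MitoSOX Red fluorescence. Antimycin A (10 μM) as positive control. n = 8; one-way ANOVA with Dunnett's test versus untreated control.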

The target in data set [2] is Amyloid-beta precursor protein (Homo sapiens) (UniProt P05067). As to the kind of experiment: Inhibition of amyloid beta (1 to 42) (unknown origin) self-aggregation at 10 uM after 24 hrs by ESI-IT-MS analysis. In a few lines: (§1)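 Aβ42 incubated 24 h at 30 °C with or without inhibitor; monomer (Aβ42m) and oxidized monomer (Aβ42m Ox) quantified by mass spectrometry with reserpine as internal standard. Residual monomer expressed versus t0 control; oxidized monomer expressed as fold over 24 h control. Test levels 2, 10 and 50 μM.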

Data set [3] concerns T67. Briefly: Antioxidant activity in human T67 cells assessed as decrease in TBHP-induced ROS generation at 10 uM pretreated for 4 hrs followed by TBPH addition for 30 mins by DCFDA dye based fluorescence assay. The data set is classed as functional, cell-based.
Data set [4] addresses Amyloid-beta precursor protein (Homo sapiens) (UniProt P05067). As to the kind of experiment: Inhibition of amyloid beta (1 to 42) (unknown origin) self-aggregation assessed as increase in oxidized amyloid beta 42 monomer level after 24 hrs by ESI-IT-MS analysis. The essentials: as §1
The target is the same in data set [5]. Briefly: Inhibition of amyloid beta (1 to 42) (unknown origin) self-aggregation assessed as residual amyloid beta 42 monomer level at 10 uM after 24 hrs by ESI-IT-MS analysis. In a few lines:
as §1

The target is the same in data set [6]. Briefly: Inhibition of amyloid beta (1 to 42) (unknown origin) self-aggregation assessed as residual amyloid beta 42 monomer level at 50 uM after 24 hrs by ESI-IT-MS analysis. In a few lines:
as §1

Data set [7] has the same target. Briefly: Inhibition of amyloid beta (1 to 42) (unknown origin) self-aggregation at 50 uM after 24 hrs by ESI-IT-MS analysis. The essentials:
as §1

Data set [8] shares this target. As to the kind of experiment: Inhibition of amyloid beta (1 to 42) (unknown origin) self-aggregation assessed as increase in oxidized amyloid beta 42 monomer level at 50 uM after 24 hrs by ESI-IT-MS analysis relative to control. The essentials: as §1
For the next data set, the species on record is Rattus norvegicus. Briefly: Neurotoxicity in rat mixed cortical neurons assessed as neuronal cell death up to 50 uM after 48 hrs by trypan blue dye based phase contrast microscopic analysis. The data set is classed as toxicity, organism-based. The conditions noted are these: cortical neurone. The essentials:
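Mixed rat cortical cell cultures exposed to compound at 0.25−50 μM for 48 h; dead neurons stained with Trypan blue and counted microscopically to quantify neuronal damage.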

In the next data set the test system is neuronal. Briefly: Neuroprotective activity against human amyloid beta (1 to 42)-induced neuronal cell death in rat mixed cortical neurons assessed as decrease in number of dead neurons up to 25 uM incubated for 72 hrs by trypan blue dye based phase contrast microscopic analysis. In a few lines: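 Rat mixed cortical cultures exposed to Aβ42 oligomers preformed by 72 h incubation, with compound added separately; 72 h exposure. Trypan blue–stained dead neurons counted in three random fields/well; means ± SEM of nine determinations.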

For data set [9], the target named is Amyloid-beta precursor protein (Homo sapiens) (UniProt P05067). As to the kind of experiment: Inhibition of amyloid beta (1 to 42) (unknown origin) self-aggregation assessed as increase in oxidized amyloid beta 42 monomer level at 2 uM after 24 hrs by ESI-IT-MS analysis relative to control. In a few lines:
as §1

Data set [10] shares this target. As to the kind of experiment: Inhibition of amyloid beta (1 to 42) (unknown origin) self-aggregation at 2 uM after 24 hrs by ESI-IT-MS analysis. The essentials:
as §1

The target is the same in data set [11]. Briefly: Inhibition of amyloid beta (1 to 42) (unknown origin) self-aggregation assessed as residual amyloid beta 42 monomer level at 2 uM after 24 hrs by ESI-IT-MS analysis. The essentials:
as §1

The target is the same in data set [12]. As to the kind of experiment: Inhibition of amyloid beta (1 to 42) (unknown origin) self-aggregation assessed as increase in oxidized amyloid beta 42 monomer level at 10 uM after 24 hrs by ESI-IT-MS analysis relative to control. In a few lines: as §1
Data set [13] has the same target. As to the kind of experiment: Neuroprotective activity against amyloid beta (1 to 42) (unknown origin)-induced neuronal cell death in rat mixed cortical neurons assessed as number of dead neurons at 5 uM incubated for 72 hrs by trypan blue dye based phase contrast microscopic analysis (reference value: 71.7 +/- 3.1). The essentials:
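100 μM Aβ42 preincubated 72 h alone or with 5-fold molar excess of inhibitor, then added to rat mixed cortical cultures for a further 72 h (final inhibitor 5 μM). Dead neurons stained with Trypan blue, counted in three random microscopic fields/well; means ± SEM of nine determinations.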

Chain of Amyloid-beta precursor protein (Homo sapiens) (P05067 whole entry): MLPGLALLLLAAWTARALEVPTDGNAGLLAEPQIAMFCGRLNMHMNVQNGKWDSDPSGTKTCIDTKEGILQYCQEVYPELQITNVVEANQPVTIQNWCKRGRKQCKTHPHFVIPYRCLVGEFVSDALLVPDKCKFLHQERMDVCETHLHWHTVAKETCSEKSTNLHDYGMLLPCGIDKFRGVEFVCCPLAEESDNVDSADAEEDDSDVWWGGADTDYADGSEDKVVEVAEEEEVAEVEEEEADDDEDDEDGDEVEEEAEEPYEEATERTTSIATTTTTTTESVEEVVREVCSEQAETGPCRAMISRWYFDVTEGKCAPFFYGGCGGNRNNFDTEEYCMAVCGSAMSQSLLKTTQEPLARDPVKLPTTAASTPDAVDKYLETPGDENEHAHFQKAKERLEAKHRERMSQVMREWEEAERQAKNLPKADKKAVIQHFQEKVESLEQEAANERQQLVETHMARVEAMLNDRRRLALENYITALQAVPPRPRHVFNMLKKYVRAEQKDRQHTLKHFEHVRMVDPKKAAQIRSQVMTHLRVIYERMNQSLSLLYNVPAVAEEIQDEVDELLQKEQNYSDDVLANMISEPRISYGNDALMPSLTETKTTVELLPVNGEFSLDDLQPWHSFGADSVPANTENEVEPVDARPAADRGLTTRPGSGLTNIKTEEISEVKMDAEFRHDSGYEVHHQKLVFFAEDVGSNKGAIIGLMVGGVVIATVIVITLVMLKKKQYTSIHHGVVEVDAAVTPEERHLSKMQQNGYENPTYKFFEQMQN

For `NCCCNCCCCNCCCNC(=O)CCC(=O)N1C/C(=C\c2ccc(O)cc2)C(=O)/C(=C/c2ccc(O)cc2)C1`, the Activity entry in the data set with T67 [1] was “Dose-dependent effect”. The inhibition (commonly the drop in the measured response relative to a control, in per cent) in data set [2] is less than 10%.

Take `COc1cc(/C=C2\CN(C(=O)CCC(=O)NCCCNCCCCNCCCN)C/C(=C\c3ccc(O)c(OC)c3)C2=O)ccc1O`: in data set [2], the inhibition is less than 10%. In the data set on T67 [3], the outcome was Active.

Compound `COc1ccc(/C=C2/CN(C(=O)CCC(=O)NCCCNCCCCNCCCN)C/C(=C\c3ccc(OC)c(OC)c3)C2=O)cc1OC` had an inhibition in data set [2] of less than 10%.

Consider `Cl.O=C1/C(=C/c2ccc(O)c(O)c2)CNC/C1=C\c1ccc(O)c(O)c1`, for which the inhibition result in data set [4] is “Dose-dependent effect”; in [7], 54.1%. Further, the Activity in [5] is 20.5%; in [6], 61.9%; in the data set listed under Rattus norvegicus, “Non-Toxic”. Also, in data set [8], the fold change (FC) was found to be 2.56.

As to `NCCCNCCCCNCCCNC(=O)CCC(=O)N1C/C(=C\c2ccccc2)C(=O)/C(=C/c2ccccc2)C1`, the inhibition in data set [2] is less than 10%.

For the compound `NCCCNCCCCNCCCNC(=O)CCC(=O)N1C/C(=C/c2cccc(O)c2)C(=O)/C(=C/c2cccc(O)c2)C1`, the inhibition in [2] was less than 10%.

With `NCCCNCCCCNCCCNC(=O)CCC(=O)N1C/C(=C/c2ccc(O)c(O)c2)C(=O)/C(=C/c2ccc(O)c(O)c2)C1.O=C(O)C(F)(F)F`, the Activity result was “Dose-dependent effect” with T67 [1]; 27% in data set [11]; 46.5 in [13]; 53% in [5]; “Non-Toxic” in the data set filed under Rattus norvegicus. For the same compound, the result with neuronal was Active. Further, the fold change (FC) in [9] was 1.46; in data set [12], 2.14; in data set [8] it was 2.79. In addition, the inhibition in data set [10] was 12%; in [4] it was “Dose-dependent effect”.

The values above are taken from ChEMBL document CHEMBL3864188, “Polyamine Conjugation as a Promising Strategy To Target Amyloid Aggregation in the Framework of Alzheimer's Disease” (ACS Med Chem Lett, 2016).
